# Experimental data of several laboratories.
# Each line is one published result; the experiments were not run side by side.
# Target: Calcium/calmodulin-dependent protein kinase type 1D (CAMK1D, Homo sapiens, UniProt Q8IU85)
SMILES,effect on,technique,concentration,remaining binding [%]
O=S(=O)(NC1CCC(c2cc(F)ccc2F)(S(=O)(=O)c2ccc(Cl)cc2)CC1)C(F)(F)F (stereo not shown),cell-free assay,competition with immobilised ligand,1 µM,79
CN(C)c1nccc(-c2cnn3ncccc23)n1,binding,,1 µM,100
O=C(NCCCN1CCOCC1)c1ccc(Nc2ncc(Cl)c(-c3ccc(Cl)s3)n2)cc1,binding,competition with immobilised ligand,1 µM,44
C=CC(=O)N1CCC(C(=O)NCC(=O)N2CCN(c3nc(-c4cnc(N)nc4C(F)F)nc(N4CCOCC4)n3)CC2)CC1,binding,competition with immobilised ligand,1 µM,100
CN(C)c1nccc(-c2cnc3ncccn23)n1,binding,,1 µM,80
O=C(NCC1CCOCC1)c1n[nH]cc1NC(=O)c1c(F)cccc1F,binding,competition with immobilised ligand,1 µM,96
O=C(NCCCN1CCOCC1)c1ccc(Nc2nccc(-c3cc4ccccc4s3)n2)cc1,binding,competition with immobilised ligand,1 µM,48
O=C(O)[C@H]1[C@H](Cn2nnc3ccccc3c2=O)CC[C@@H]1C(=O)c1ccc(OCCC2CCOCC2)cc1,cell-free assay,competition with immobilised ligand,1 µM,96
COc1cnc(Nc2cccc(S(N)(=O)=O)c2)nc1N1CCN(c2ccccc2)C(=O)C1,binding,competition with immobilised ligand,1 µM,99
N[C@H]1CCN(c2nccc(-c3cnn4ncccc34)n2)C1,binding,,1 µM,91
Cc1cnc(Nc2ccc(C(=O)N3CCC(N4CCCC4)CC3)cc2)nc1-c1cc2ccccc2s1,binding,competition with immobilised ligand,1 µM,8.3
Cc1cnn2ncc(-c3ccnc(N(C)C)n3)c2c1,binding,,1 µM,100
Cc1nc(C2CCN(C(=O)c3ccc(OC(F)(F)F)cc3N)CC2)c2ncc(N3CCN(C)CC3)cc2n1,cell-free assay,competition with immobilised ligand,1 µM,100
COc1cnc(Nc2cccc(S(N)(=O)=O)c2)nc1N1CCN(c2ccccc2)CC1,binding,competition with immobilised ligand,1 µM,100
O=C(N1CCS(=O)(=O)CC1)N1C[C@H](c2ccc(OC(F)(F)F)cc2)C[C@H](c2nc(C3CC3)no2)C1,cell-free assay,competition with immobilised ligand,1 µM,91
COc1ncc2cc3ccccc3nc2c1C#N,cell-free assay,competition with immobilised ligand,5 µM,98
C[C@H]1CCN(c2nccc(-c3cnn4ncccc34)n2)C1,binding,,1 µM,95
CN([C@@H]1CCc2c(CC(=O)O)c3cc(S(C)(=O)=O)ccc3n2C1)S(=O)(=O)c1ccc(F)cc1,cell-free assay,competition with immobilised ligand,1 µM,99
CC1CCCN1c1nccc(-c2cnn3ncccc23)n1 (stereo not shown),binding,,1 µM,100
CCc1ccccc1C(=O)Nc1n[nH]c2c(C)c(F)c(C3C(C#N)=C(C)N(C)C(C)=C3C#N)cc12,cell-free assay,competition with immobilised ligand,1 µM,87
COc1ccnn2ncc(-c3ccnc(N(C)C)n3)c12,binding,,1 µM,100
c1cncc(-c2cccc(Nc3nccc(NC4CCCCC4)n3)c2)c1,binding,competition with immobilised ligand,10 µM,72
